Test results as given in ChEMBL document CHEMBL4368901 (J Med Chem, 2019).
Calls of active or inactive are those of the source. The rule behind the calls is not given here.

What was measured:
[1] = Inhibition of GDH (unknown origin) using NADP+ and glutamate as substrate preincubated for 0.5 hrs followed by substrate addition and measured after 1 hr by EZMTT reagent-based UV-Vis absorbance assay; set-up: species or system Homo sapiens
A549 [2] = experiment: Antiproliferative activity against human A549 cells after 5 days by EZMTT reagent-based assay relative to control; assay type: functional
H22 [3] = experiment: Antiproliferative activity against mouse H22 cells after 5 days by EZMTT reagent-based assay; assay type: functional, cell-based; settings: H22, 120 h
H22 [4] = experiment: Antiproliferative activity against mouse H22 cells after 5 days by EZMTT reagent-based assay relative to control; assay type: functional
CAKI-1 [5] = experiment: Antiproliferative activity against human Caki1 cells after 5 days by EZMTT reagent-based assay relative to control; assay type: functional
HCT-116 [6] = experiment: Antiproliferative activity against human HCT116 cells after 5 days by EZMTT reagent-based assay; assay type: functional, cell-based; settings: HCT-116, 120 h
HCT-116 [7] = experiment: Antiproliferative activity against human HCT116 cells after 5 days by EZMTT reagent-based assay relative to control; assay type: functional
A549 [8] = experiment: Induction of ROS generation in human A549 cells at 10 uM after 12 hrs by DCFH-DA staining-based fluorescence microscopic analysis; assay type: functional, cell-based
In short: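 A549 cells were seeded at 10000 per well and exposed to compound at 0, 3 or 10 µM for 12 h. ROSUP at 100 µg/ml served as the positive control, alongside untreated cells. ROS was then assessed.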

HCT-116 [9] = experiment: Antitumor activity against human HCT116 cells xenografted in nude mouse assessed reduction in tumor size at 10 mg/kg, sc administered for 14 consecutive days; assay type: functional, organism-based
In short: (§1)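 HCT116 xenografts in young SPF nude mice, n=6 per group. Compound given at 10 mg/kg subcutaneously, […]; the control group received N.S. End-point tumour weight, tumour growth and body weight were recorded. End-point tumours were H&E stained to assess tissue damage. Weights were compared by unpaired t test.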

HCT-116 [10] = experiment: Antitumor activity against human HCT116 cells xenografted in nude mouse assessed reduction in tumor weight at 10 mg/kg, sc administered for 14 consecutive days; assay type: functional, organism-based; in short: as §1
HCT-116 [11] = experiment: Antitumor activity against human HCT116 cells xenografted in nude mouse assessed induction of tumor necrosis at 10 mg/kg, […] by hematoxylin and eosin staining-based assay; assay type: functional, organism-based
H22 [12] = experiment: Antitumor activity against mouse H22 cells transplanted in ICR mouse assessed as reduction in tumor weight at 10 mg/kg, sc administered once daily for 10 consecutive days relative to control; assay type: functional
In short: (§2)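 H22 liver cancer model in young SPF ICR mice, n=10 per group. Compound given subcutaneously once daily at 10 mg/kg, 10 injections; the control group received N.S. End-point tumour size and weight, body weight and survival were recorded. Treated groups were compared with control by unpaired t test.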

[13] = Metabolic stability in ICR mouse blood after 2 hrs by HPLC analysis; assay type: ADME, tissue-based
In short: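 Compound was incubated in blood for 2 h and its remaining concentration was quantified by HPLC.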

[14] = Metabolic stability in mouse liver microsomes at 50 uM after 4 hrs in presence of NADPH by HPLC analysis; assay type: ADME, Microsome; settings: read-out: Stability
In short: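 Compound was incubated with mouse liver microsomes for 4 h, with coumarin as the control. The remaining level was quantified by HPLC using UV absorbance at 254 nm.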

[15] = Retention time of compound in mouse liver microsomes at 50 uM by LC-MS/MS analysis; assay type: ADME, Microsome
H22 [16] = experiment: Antitumor activity against mouse H22 cells transplanted in ICR mouse assessed as reduction in tumor size at 10 mg/kg, sc administered once daily for 10 consecutive days relative to control; assay type: functional, organism-based; in short: as §2
[17] = Drug metabolism mouse liver microsomes assessed as metabolite formation due to loss of terminal pyridine and oxygen at 50 uM by LC-MS/MS analysis; assay type: ADME, Microsome
A549 [18] = experiment: Antiproliferative activity against human A549 cells after 5 days by EZMTT reagent-based assay; assay type: functional, cell-based; settings: A549, 120 h
CAKI-1 [19] = experiment: Antiproliferative activity against human Caki1 cells after 5 days by EZMTT reagent-based assay; assay type: functional, cell-based; settings: CAKI-1, 120 h
HCT-116 [20] = experiment: Antitumor activity against human HCT116 cells xenografted in nude mouse assessed reduction in tumor weight at 10 mg/kg, […] relative to control; assay type: functional; set-up: scale not given: the % may be the effect or the level left
H22 [21] = experiment: Antitumor activity against mouse H22 cells transplanted in ICR mouse assessed as increase in mouse survival at 10 mg/kg, sc administered once daily for 10 consecutive days relative to control; assay type: functional, organism-based
[22] = Drug level in tumor of mouse H22 cells transplanted ICR mouse at 10 mg/kg, sc administered once daily for 10 consecutive days by HPLC analysis; assay type: ADME, organism-based, Neoplasm; settings: in vivo
In short: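 Compound accumulation was measured in end-point tumours from H22-bearing ICR mice after once-daily subcutaneous 10 mg/kg dosing, 10 injections. Tumour content was analysed by HPLC.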

Row | Compound | IC50 [1] [nM] | Imax (A549 [2]) [%] | IC50 (H22 [3]) [nM] | Imax (H22 [4]) [%] | Imax (CAKI-1 [5]) [%] | IC50 (HCT-116 [6]) [nM] | Imax (HCT-116 [7]) [%] | Activity (A549 [8]) | Activity (HCT-116 [11]) | Stability [13] | remaining at 4 h, 50 µM [14] [%] | Retention_time [15] [min] | Activity (H22 [16]) | other results
1 | O=C(Cc1cccc(OC(F)(F)F)c1)Nc1ccc(CCCCc2nnc(NC(=O)Cc3ccccn3)s2)nn1 | > 13000 | 82 | > 10000 | 44 | 88 | 28 | 90 | Active | Active | Stable | 46 | 7.97 | Active | Activity (HCT-116 [9]): Active; Activity (HCT-116 [10]): Active; Activity (H22 [12]): Active; Drug metabolism [17]: Metabolite_Detected
2 | O=C(Cc1cccc(OC(F)(F)F)c1)Nc1ccc(CCCCc2nnc(NC(=O)Cc3ccccn3)[se]2)nn1 | > 13000 | 82 | 6780 | 75 | 89 | 9 | 90 | Active | Active | Stable | 50 | 8.2 | Active | IC50 (A549 [18]): 17 nM; IC50 (CAKI-1 [19]): 19 nM; Activity (HCT-116 [20]): 40%; Activity (H22 [21]): Active; Drug uptake [22]: Active
